The results in this text go back to ChEMBL document CHEMBL3994571, “Caffeoyl Triterpenoid Esters as Potential Anti-ischemic Stroke Agents from Celastrus orbiculatus” (J Nat Prod, 2016).

In data set [1] the test system is SH-SY5Y. In words: Neuroprotective activity against oxygen glucose deprivation-induced cell death in human SH-SY5Y cells assessed as increase in cell viability at 10 uM treated at beginning of 24 hrs reoxygenation period by MTT assay. It counts as functional, cell-based. Summed up: (§1)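 SH-SY5Y cells seeded at 2 × 10⁴ cells/well. Medium replaced by glucose-free EBSS (pH 7.4), then 1 h hypoxia (85% N₂, 10% H₂, 5% CO₂, 37 °C). Reoxygenated under normal culture for 24 h, compound added at start of reoxygenation. MTT read at 490 nm, given as % of non-OGD control. Mean ± SEM from three independent experiments.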

Data set [2] concerns SH-SY5Y. The data set can be described thus: Neuroprotective activity in human SH-SY5Y cells assessed as reduction in oxygen glucose deprivation-induced morphological damage at 5 to 10 uM treated at beginning of 24 hrs reoxygenation period. It counts as functional, cell-based. In a few lines:
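SH-SY5Y cells exposed to 1 h OGD in glucose-free EBSS (pH 7.4) under 85% N₂/10% H₂/5% CO₂ at 37 °C, then 24 h reoxygenation. Compound added after OGD at reoxygenation onset. Dendrite fragmentation and cell number assessed by morphological observation.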

In data set [3] the test system is SH-SY5Y. In words: Neuroprotective activity against oxygen glucose deprivation-induced cell death in human SH-SY5Y cells assessed as cell viability at 10 uM treated at beginning of 24 hrs reoxygenation period by MTT assay (reference value: 55.05 +/- 2.03%). It counts as functional. As to conditions: read-out: Activity. Summed up:
as §1
A general note: Formazan colour is commonly taken as a measure of viable cells.

The test system of data set [4] is SH-SY5Y. The data set can be described thus: Neuroprotective activity against oxygen glucose deprivation-induced cell death in human SH-SY5Y cells assessed as increase in cell viability treated at beginning of 24 hrs reoxygenation period by MTT assay. Type of data set: functional, cell-based. Summed up: as §1
Data set [5] relates to SH-SY5Y. In words: Cytotoxicity against human SH-SY5Y cells at 1 to 10 uM after 24 hrs by MTT assay. Type of data set: cell-based. In a few lines:
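SH-SY5Y cells grown in 1:1 MEM/F12 with 10% FBS and penicillin/streptomycin at 37 °C, 5% CO₂. Seeded at 2 × 10⁴ cells/well. Normal cells without OGD exposed to compound. Viability by MTT: 3 h at 37 °C in dark, formazan dissolved in DMSO, absorbance at 490 nm.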

Data set [6] has as its system Rattus norvegicus. In words: Neuroprotective activity against middle cerebral artery occlusion-induced Sprague-Dawley rat ischemic stroke model assessed as decrease in brain infarct volume at 10 mg/kg, iv dosed 2 hrs post onset of ischemia measured after 24 hrs of reperfusion by TTC staining based assay relative to control. Type of data set: functional. Also noted: scale not given: the % may be the effect or the level left. In a few lines:
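Male Sprague-Dawley rats, 230–280 g, under chloral hydrate (400 mg/kg i.p.). Left MCA occluded 2 h by 4-0 nylon filament, then reperfused; body temperature kept at 37.0 ± 0.5 °C. Edaravone as positive control. After 24 h reperfusion, 2 mm coronal sections stained with 1% TTC for 15 min, then fixed in 4% paraformaldehyde. White tissue scored as infarct. n = 11–14.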

The test system of data set [7] is Rattus norvegicus. In words: Neuroprotective activity against middle cerebral artery occlusion-induced Sprague-Dawley rat ischemic stroke model assessed as reduction in neurological score at 10 mg/kg, iv dosed 2 hrs post onset of ischemia measured after 24 hrs of reperfusion […]. It counts as functional, organism-based. Summed up:
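Male Sprague-Dawley rats, 230–280 g, given 2 h filament MCAO under chloral hydrate anaesthesia, then reperfused. Edaravone as positive control. After 24 h reperfusion, deficits rated by modified Neurological Severity Score on an 18-point scale (motor, visual, tactile); higher means worse. n = 11–14.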

Molecules are shown by their SMILES. The source made the active and inactive calls. No cut-off for these calls is given here.

`C[C@H]1C(=O)CC[C@@H]2[C@]1(C)CC[C@H]1[C@@]2(C)CC[C@@]2(C)[C@@H]3C[C@](C)(COC(=O)/C=C/c4ccc(O)cc4)CC[C@]3(C)CC[C@]12C`: the result with SH-SY5Y [1] was inactive.
For the compound `C[C@H]1C(=O)CC[C@@H]2[C@]1(C)CC[C@H]1[C@@]2(C)CC[C@@]2(C)[C@@H]3C[C@](C)(COC(=O)/C=C/c4ccc(O)c(O)c4)CC[C@]3(C)CC[C@]12C`, the result with SH-SY5Y [1], in the data set with SH-SY5Y [2] and with Rattus norvegicus [7] was Active. Further, in the data set with SH-SY5Y [3], the viability at 10 µM is 115%. In addition, the results for the Activity entry in the data set with SH-SY5Y [4], with SH-SY5Y [5] and in the data set with Rattus norvegicus [6] were “Dose-dependent effect”, “Non-Toxic” and 14.2%, respectively.
